Laboratory results published in PubChem BioAssay AID504347 (Broad Institute, 2011).
Calls of active or inactive are those of the source.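 The calls were made as follows: active = fitted curve climbs past 10% caspase activation, relative to the positive control, at or below the top valid tested dose; inactive = the rest, including activity in the opposite direction.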

tested on: MEF A1-2A-BIM cells, caspase-3/7 luminescence; experiment: caspase-3/7 readout of A1 inhibition in A1-2A-BIM fibroblasts – cell-based, MEF A1-2A-BIM, luminescence, dry powder, set 4, dose response (AID 504347); details: not given
Procedure, shortened: (§1)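 Assay system: Mouse embryonic fibroblasts co-expressing A1-2A-BIM construct | Medium: RPMI-1640, 10% FBS | Timing: 3 h compound at 37 °C, 1 h reagent at RT | Measured by: Caspase-3/7 DEVD-luciferin luminescence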

First: COCCn1c(=O)c(Sc2ccc(C)cc2)c(Sc2ccc(C)cc2)c2ccccc21
Second: COCCn1c(=O)c([N+](=O)[O-])c(Sc2ccc(C)cc2)c2ccccc21
The AC10 of the first is 3.1-fold higher: 20.2 µM for the first, 6.43 µM for the second.

Compared with `Cn1c(=O)c([N+](=O)[O-])c(Cl)c2ccccc21`, `O=c1[nH]c2ccccc2c(Cl)c1[N+](=O)[O-]` is 2.9-fold higher in AC10: 0.96 µM for the first, 2.8 µM for the second.

First: O=c1c([N+](=O)[O-])c(Cl)c2ccccc2n1Cc1ccccc1
Second: Cc1ccc(Sc2c([N+](=O)[O-])c(=O)n(Cc3ccccc3)c3ccccc23)cc1
The AC10 of the first is 7-fold lower: 2.53 µM for the first, 17.8 µM for the second.

Going from `Cn1c(=O)c([N+](=O)[O-])c(-n2cnc3ccccc32)c2ccccc21` to `CCn1c(=O)c([N+](=O)[O-])c(Sc2ccc(C)cc2)c2ccccc21`, the AC10 rises from 8.18 µM to 15 µM (1.8-fold).

`O=C(COc1ccc(Cl)cc1Cl)NNc1nc(N2CCOCC2)nc(N2CCOCC2)n1` gave an AC10 of 28.5 µM.

tested on: not listed separately; experiment: as above; details: MEF A1-2A-BIM cells, caspase-3/7 luminescence; at 35 µM (top of the series)
Procedure, shortened: as §1

In the case of `Cc1ccc(Sc2c(Sc3ccc(C)cc3)c3ccccc3n(C)c2=O)cc1`, the caspase activation is reported as -0.138% (inactive).
For `C/C(=N\Nc1nc(N2CCCCC2)nc(N2CCCCC2)n1)c1ccc(F)cc1`, the caspase activation was 0.602% (inactive).
For `COc1ccc(CCNc2nc(N3CCOCC3)nc(N3CCOCC3)n2)cc1OC`, the caspase activation was 4.68% (inactive).
